The list is not random: actives were taken first. Their share in the collection is about 2.8%.
EP2 modulator: modulates human prostaglandin E2 receptor EP2 signaling. EP2-expressing cells, cAMP HTRF FRET, PGE2 co-stimulation. induction, % at 25 µM. actives 0.83% (n = 260,000). AID 940;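 active = compounds whose cAMP rise, as percent of the full-agonist control response, exceeds 60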;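 note: rat C6 glioma line stably carrying human EP2 under a CMV promoter; the protocol text gives 20 µM as final concentration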
Target sequence (P43116 whole entry, looked up): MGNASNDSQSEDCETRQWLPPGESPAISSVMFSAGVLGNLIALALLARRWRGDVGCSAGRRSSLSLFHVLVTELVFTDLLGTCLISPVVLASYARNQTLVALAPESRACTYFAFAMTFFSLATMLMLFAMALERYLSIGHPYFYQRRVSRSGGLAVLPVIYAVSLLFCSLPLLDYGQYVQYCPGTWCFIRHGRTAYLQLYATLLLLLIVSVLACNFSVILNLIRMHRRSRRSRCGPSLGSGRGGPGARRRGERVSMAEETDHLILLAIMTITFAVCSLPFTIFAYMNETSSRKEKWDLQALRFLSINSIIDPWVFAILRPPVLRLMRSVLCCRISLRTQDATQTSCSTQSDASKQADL
NPY-Y1 antag: antagonists of human neuropeptide Y receptor Y1. AID 1040. actives 1% (n = 200,000). HEK293-CNG Y1 cells, membrane potential fluorescence; NPY at EC95, then isoproterenol. inhibition, % at 3.6 µM;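 active = inhibition above the campaign mean inhibition of all tested compounds plus 3 SD, cut at about 20% in these data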
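Material: HEK293 cells co-expressing NPY Y1 receptor and cyclic-nucleotide gated channel. Timing: compound incubation 1 h at room temperature, readout 45 min post-stimulation. Signal: fluorescence, membrane potential probe.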
NPY-Y1 PAM-ag: human NPY-Y1 potentiation or agonism, primary screen; P25929; NPY-Y1 expressing cells, potentiator/agonist activation; activation, % at 3.6 µM; actives 0.37% (n = 220,000); in the data active = activation above about 33%, passing the limit was not always enough;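 note: cells stimulated with NPY at EC10 then isoproterenol at EC100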
NPY2 pot ag: human NPY-Y2 potentiation or agonism, primary screen. P49146. activation, % at 3.6 µM. AID 1359. cells expressing NPY-Y2, potentiator/agonist read-out. actives 0.45% (n = 220,000); in the data active = activation above about 27%;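 note: cells stimulated with NPY near EC25 plus isoproterenol at EC100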
Target sequence (P49146 whole entry, looked up): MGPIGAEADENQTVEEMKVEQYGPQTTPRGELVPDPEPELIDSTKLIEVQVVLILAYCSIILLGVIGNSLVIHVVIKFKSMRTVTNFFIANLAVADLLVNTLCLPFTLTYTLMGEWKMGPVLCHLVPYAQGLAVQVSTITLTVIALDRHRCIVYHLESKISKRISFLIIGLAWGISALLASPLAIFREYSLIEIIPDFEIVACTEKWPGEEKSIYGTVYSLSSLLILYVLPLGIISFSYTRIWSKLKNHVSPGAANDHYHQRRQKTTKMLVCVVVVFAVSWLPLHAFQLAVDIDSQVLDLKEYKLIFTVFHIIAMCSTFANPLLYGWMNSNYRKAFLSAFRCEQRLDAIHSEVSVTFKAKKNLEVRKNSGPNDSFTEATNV
EP2 antag: inhibitors of human EP2 prostaglandin E2 receptor. P43116. C6 glioma cells expressing human EP2, cAMP TR-FRET; cells stimulated with saturating PGE2. inhibition, % at 25 µM. actives 0.52% (n = 260,000). AID 1422;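 active = percent inhibition above 40 after rounding to a whole number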;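 note: rat C6 glioma host cells with rolipram phosphodiesterase inhibitor present; the protocol text gives 20 µM as final concentration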
NPY-Y2 antag: NPY-Y2 (human) receptor antagonism; NPY-Y2 expressing cells, antagonist mode; inhibition, % at 2.7 µM; actives 0.99% (n = 140,000)
EP2 cAMP induct: human EP2 receptor cAMP induction, negative in counter-screens | shares compounds with EP2 modulator | C6 glioma EP2 cells, cAMP HTRF induction; plus low (about EC15) PGE2 agonist | calls only at 20 µM (by protocol) | actives 47% (n = 1,300);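 active = cAMP induction above 50% in the main assay while under 30% in all four parallel counter assays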;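 note: rat C6 glioma cells stably expressing human EP2 receptor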
NPY1 antag conf: confirmation of human neuropeptide Y receptor Y1 antagonists. shares compounds with NPY-Y1 antag. HEK293-CNG NPY-Y1, membrane potential fluorescence, cAMP; NPY challenge against isoproterenol-raised cAMP. AID 1254. actives 21% (n = 1,200). inhibition, % at 3.6 µM; in the data active = inhibition above about 20%
NPY-Y2 antag ct: counter-screen for NPY-Y1 antagonists: human NPY-Y2 antagonism; AID 1255; inhibition, % at 3.6 µM; actives 28% (n = 1,200); HEK293 NPY-Y2 CNG membrane potential fluorescence; cells given NPY, then isoproterenol; shares compounds with NPY-Y1 antag
NPY-Y1 pot conf: confirmation of human NPY-Y1 receptor potentiators or agonists; AID 1546; cell-based NPY-Y1 potentiator/agonist assay; actives 20% (n = 280); shares compounds with NPY-Y1 PAM-ag; activation, % at 3.6 µM; in the data active = activation above about 45%;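 note: cells challenged with NPY at its EC10 plus isoproterenol stimulus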
NPY-Y2 counter: NPY-Y2 potentiation or agonism as NPY-Y1 counter-screen; actives 20% (n = 280); HEK293-CNG cells, membrane-potential fluorescence (FLIPR), 1536-well; AID 1649; shares compounds with NPY-Y1 PAM-ag; activation, % at 3.6 µM; in the data active = activation above about 33%
NPY-Y1 ag: activates human NPY-Y1, counter-screen for NPY-Y1 potentiators. shares compounds with NPY-Y1 PAM-ag. HEK293 Y1-CNGC, membrane potential fluorescence, agonist mode. activation, % at 3.6 µM. actives 50% (n = 280). AID 1697;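 active = percent activation above the mean of DMSO-only control wells plus 3 SD of those wells, cut at about 18% in these data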;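 note: cells challenged with isoproterenol plus Ro 20-1724 with no NPY in test wells; Y1 agonism lowers isoproterenol-driven cAMP and reduces probe fluorescence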
NPY-Y2 ag: human NPY-Y2 agonism as NPY-Y1 counter-screen | actives 67% (n = 280) | HEK293 Y2-CNGC, membrane potential fluorescence, agonist mode | activation, % at 3.6 µM | AID 1698 | shares compounds with NPY-Y1 PAM-ag;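 active = activation above the solvent-only control wells' mean plus 3 SD, cut at about 11% in these data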;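 note: agonism lowers cAMP so well fluorescence drops in active wells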
CNGC counter: blocks cyclic nucleotide gated channel in NPY-Y1 counter-screen; shares compounds with NPY-Y1 PAM-ag; HEK293-CNG parental, isoproterenol cAMP, membrane potential fluorescence; inhibition, % at 3.6 µM; actives 42% (n = 280);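 active = inhibition above the mean of stimulated solvent-only control wells plus 3 SD, cut at about 22% in these data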
NPY-Y2 confirm: human NPY-Y2 potentiation or agonism, confirmation; shares compounds with NPY2 pot ag; activation, % at 3.6 µM; actives 20% (n = 450); cell-based NPY-Y2 potentiator/agonist assay; in the data active = activation above about 33%
NPY-Y1 potentiator: NPY-Y1 potentiation or agonism as NPY-Y2 counter-screen; AID 1651; actives 20% (n = 450); shares compounds with NPY2 pot ag; Y1 HEK293-CNG cells, membrane potential fluorescence; activation, % at 3.6 µM; in the data active = activation above about 45%;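 note: cells stimulated with submaximal NPY then isoproterenol with phosphodiesterase inhibitor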
NPY-Y1 agonist 2: counter-screen for NPY-Y2 potentiators: agonists of human NPY-Y1. actives 37% (n = 450). activation, % at 3.6 µM. HEK293 Y1-CNGC, membrane potential fluorescence, agonism. AID 1702. shares compounds with NPY2 pot ag;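 active = activation above the mean of DMSO-only control wells plus 3 SD, cut at about 18% in these data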;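 note: cells stimulated with 1 µM isoproterenol plus the PDE inhibitor Ro 20-1724; Y1 agonists lower the membrane potential dye signal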
CNGC inh: counter-screen for NPY-Y2 potentiators: inhibitors of CNG channel activity; shares compounds with NPY2 pot ag; HEK293-CNG parental, isoproterenol cAMP, membrane potential fluorescence; inhibition, % at 3.6 µM; actives 32% (n = 450);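 active = inhibition above the control-well mean plus 3 SD of those wells, cut at about 22% in these data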
NPY-Y2 ag 2: NPY-Y2 agonism, counter-screen for Y2 potentiators. shares compounds with NPY2 pot ag. HEK293 Y2/CNGC cells, membrane potential fluorescence, agonist mode. activation, % at 3.6 µM. actives 56% (n = 450). AID 1710;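 active = activation above the mean of solvent-only control wells plus 3 SD, cut at about 10% in these data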;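 note: cells stimulated by isoproterenol with no NPY added so direct agonism is tested; agonism lowers probe fluorescence through less cAMP and CNG channel opening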
Of the large screens only hits and unclear results are named; the others gave an inactive call (follow-up assays come after a bar, where shown). Cut-off read from the data, not from the text of the source, unless noted: active = inhibition above about 17%; inactive = the rest.

O=C(Nc1nccs1)c1c(O)c2c([nH]c1=O)CCCC2	none (no result: NPY-Y1 antag, NPY-Y2 antag)
CCCOc1ccc(/C=N/Nc2ccc(C(=O)O)cc2)c(OCCC)c1	EP2 modulator 88, NPY2 pot ag 30 (no result: NPY-Y2 antag) | EP2 cAMP induct active | NPY-Y2 confirm inactive | NPY-Y1 potentiator inactive | NPY-Y1 agonist 2 inactive | CNGC inh inactive | NPY-Y2 ag 2 21
O=C(CN1CCC(n2cnc3cccnc32)CC1)Nc1ccc(F)cc1	none (no result: NPY-Y1 antag, NPY-Y1 PAM-ag, NPY2 pot ag, EP2 antag, NPY-Y2 antag)
CC1(C)CC(N(Cc2ccccc2F)CC2CCOC2)CC(C)(C)N1 (configuration not stated)	none (no result: NPY-Y1 antag, NPY-Y1 PAM-ag, NPY2 pot ag, NPY-Y2 antag)
O=C(c1cc2sccc2n1Cc1ccc(F)cc1)N1CCCc2ccccc21	EP2 modulator 73, NPY-Y1 antag 24 | EP2 cAMP induct active | NPY1 antag conf inactive | NPY-Y2 antag ct 19
CCC(=O)N(CCC(Cc1ccccc1)c1ccco1)Cc1ccco1 (configuration not stated)	EP2 modulator 77, NPY-Y1 antag 42 (no result: NPY-Y2 antag) | EP2 cAMP induct inactive | NPY1 antag conf inactive | NPY-Y2 antag ct inactive
C[C@H](CCC(=O)O)[C@@H]1CC[C@@H]2[C@H]3CC[C@@H]4C[C@H](O)CC[C@@]4(C)[C@@H]3CC[C@]21C	none (no result: NPY-Y1 antag, NPY-Y1 PAM-ag, NPY2 pot ag, NPY-Y2 antag) | EP2 cAMP induct inactive
CN(Cc1c(C(=O)N2CCc3ccccc3C2)nc2ccc(Cl)cn12)C(C1CC1)C1CC1	EP2 modulator 76, NPY-Y1 antag 25 (no result: NPY-Y2 antag) | EP2 cAMP induct inactive | NPY1 antag conf inactive | NPY-Y2 antag ct inactive
Cc1ccc(NC(=O)COC(=O)c2ccccc2-c2nc3ccccc3s2)c(C)c1	none
CCOC(=O)c1c(-c2ccc(C)cc2)csc1NC(=O)c1cccc(N2C(=O)CCC2=O)c1	none
CCc1ccccc1NC(=O)/C(=C/c1ccco1)c1ccccc1	EP2 modulator 68, NPY-Y1 antag 22 | EP2 cAMP induct active | NPY1 antag conf inactive | NPY-Y2 antag ct inactive
Cn1ccnc1C1(O)CC2CCC(C1)N2C(=O)c1ccc(Cl)cc1 (configuration not stated)	none (no result: NPY-Y1 antag, NPY-Y1 PAM-ag, NPY2 pot ag, EP2 antag, NPY-Y2 antag)
Cc1oc2c(c1C(=O)Nc1cccc3ccccc13)CCCC2	none
COC(=O)c1c(NC(=O)c2ccc(OC)cc2)sc(C(=O)NC2CCCCC2)c1C	none (no result: NPY-Y1 antag, NPY-Y1 PAM-ag, NPY2 pot ag, NPY-Y2 antag)
CC1CCCC(C)N1C(=O)CN1CCC2(CC1)NC(=O)c1ccccc1O2 (configuration not stated)	none (no result: NPY-Y1 antag, NPY-Y1 PAM-ag, NPY2 pot ag, NPY-Y2 antag)
COc1ccc(OC)c(NC(=O)c2ccc(-c3cccs3)cc2)c1	NPY-Y1 antag 22 (no result: NPY-Y2 antag) | NPY1 antag conf inactive | NPY-Y2 antag ct inactive
COC(=O)c1cccc(C(=O)N2CCC(CO)(Cc3ccccc3Cl)CC2)c1	none (no result: NPY-Y2 antag)
CCOc1ccc(N=C(NN)c2ccc3ccccc3n2)cc1	NPY-Y1 antag 24 | NPY1 antag conf inactive | NPY-Y2 antag ct inactive
CSc1nc(Oc2ccc(F)cc2)c2ccccc2n1	EP2 modulator 68, NPY-Y1 antag 23 | EP2 cAMP induct active | NPY1 antag conf inactive | NPY-Y2 antag ct inactive
O=C(Nc1ccccc1N1CCCCC1)c1ccc(Cl)c([N+](=O)[O-])c1	NPY-Y1 PAM-ag 51 (no result: NPY-Y2 antag) | EP2 cAMP induct active | NPY-Y1 pot conf 45 | NPY-Y2 counter 39 | NPY-Y1 ag 29 | NPY-Y2 ag 38 | CNGC counter 34
O=C(Cc1ccccc1)Nc1ccccc1N1CCN(c2ccccc2)CC1	EP2 modulator 72, NPY-Y1 antag 22 | EP2 cAMP induct active | NPY1 antag conf inactive | NPY-Y2 antag ct inactive
Nc1c(C(=O)O)sc2nc(-c3ccccc3)c3c(c12)CCCC3	none
CC(Sc1nnc(-c2cccs2)n1Cc1ccccc1)C(=O)NCc1ccc2c(c1)OCO2 (configuration not stated)	EP2 modulator 70, NPY-Y1 antag 24 | EP2 cAMP induct inactive | NPY1 antag conf inactive | NPY-Y2 antag ct inactive
CCCSc1nc2cc(OC)c(OC)cc2c(=N)n1CCCN1CCOCC1	NPY-Y1 antag 71 (no result: NPY-Y2 antag) | NPY1 antag conf 22 | NPY-Y2 antag ct 32
CC1CCCC(NC(=O)CCC(=O)c2ccc(F)cc2)C1C (configuration not stated)	none (no result: NPY-Y1 antag, NPY-Y2 antag)
O=C(Nc1cc(Cl)ccc1N1CCCCC1)c1cccs1	none
CNc1cccc2c1C(=O)c1ccccc1C2=O	none

Assay outcomes: PubChem BioAssay, several laboratories
